Measurements published in ChEMBL document CHEMBL4052634, “Covalent inhibitors of LgtC: A blueprint for the discovery of non-substrate-like inhibitors for bacterial glycosyltransferases” (Bioorg Med Chem, 2017).
Activity calls are given as the source filed them. The calls are words filed in the database; no cut-off is given here.

Key:
Neisseria meningitidis [1] = assay: Inhibition of Neisseria meningitidis alpha-1,4-galactosyltransferase assessed as rate constant for enzyme activity at 200 uM using lactose as substrate preincubated with substrate measured after 20 mins in presence of UDP-Gal
How it was run: (§1)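 Activity measured at a series of inhibitor concentrations (0.5-200 µM range overall) after pre-incubation with LgtC for 0, 5, 10, 20 and 30 min, using the pre-incubation protocols (lactose 2 mM, UDP-Gal 28 µM, 20 min at 30 °C, malachite green); % of DMSO control plotted semi-logarithmically versus pre-incubation time to give kobs; kobs versus concentration gave Ki and kinact; triplicate.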

Neisseria meningitidis [2] = assay: (§2) Inhibition of Neisseria meningitidis alpha-1,4-galactosyltransferase assessed as consumption of donor UDP-Gal by measuring turnover rate at 0.1 to 100 uM using lactose as substrate preincubated for 5 mins followed by lactose and UDP-Gal addition measured after 20 mins by malachite green dye-based assay relative to total UDP-Gal used
Neisseria meningitidis [3] = assay: as §2, with “180” for “5”
Neisseria meningitidis [4] = assay: Binding affinity to Neisseria meningitidis alpha-1,4-galactosyltransferase assessed as covalent-enzyme adduct formation at 50 uM after 20 mins by mass spectroscopy; conditions: 100 uM, in the assay text read “at 100 uM” for “at 50 uM”
How it was run: (§3)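 LgtC stock without DTT activation, diluted in 13 mM HEPES pH 7.0, incubated with inhibitor (100 or 50 µM, added in DMSO; 10% final DMSO) for 20 min at 30 °C; samples injected directly for electrospray MS to detect protein-inhibitor adducts.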

Neisseria meningitidis [5] = assay: as §2, with “30” for “5”
Neisseria meningitidis [6] = assay: Inhibition of Neisseria meningitidis alpha-1,4-galactosyltransferase assessed as rate constant for enzyme activity at 15 uM using lactose as substrate preincubated with substrate measured after 20 mins in presence of UDP-Gal; how it was run: as §1
[7] = target: Intestinal-type alkaline phosphatase (Bos taurus) (UniProt P19111); assay: Inhibition of calf intestinal alkaline […] at 0.1 to 100 uM using UDP as substrate after 20 mins by malachite green dye-based assay
Chain of Intestinal-type alkaline phosphatase (Bos taurus) (P19111 20-506 limits assumed): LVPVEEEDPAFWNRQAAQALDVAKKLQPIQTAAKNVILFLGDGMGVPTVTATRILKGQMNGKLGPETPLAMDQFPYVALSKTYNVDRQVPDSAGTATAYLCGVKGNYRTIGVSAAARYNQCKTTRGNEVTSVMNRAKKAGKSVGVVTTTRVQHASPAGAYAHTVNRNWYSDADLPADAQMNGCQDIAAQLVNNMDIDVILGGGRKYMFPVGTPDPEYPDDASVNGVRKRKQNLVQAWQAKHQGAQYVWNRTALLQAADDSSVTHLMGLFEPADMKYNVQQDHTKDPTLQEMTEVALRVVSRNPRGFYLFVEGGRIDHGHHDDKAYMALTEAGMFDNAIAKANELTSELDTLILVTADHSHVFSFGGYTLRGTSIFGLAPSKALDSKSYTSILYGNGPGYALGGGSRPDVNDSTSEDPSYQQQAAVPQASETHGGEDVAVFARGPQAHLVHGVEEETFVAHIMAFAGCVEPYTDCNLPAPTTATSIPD

Neisseria meningitidis [8] = assay: as §2, with “60” for “5”
Neisseria meningitidis [9] = assay: Inhibition of Neisseria meningitidis alpha-1,4-galactosyltransferase assessed as rate constant for enzyme activity at 6 uM using lactose as substrate preincubated with substrate measured after 20 mins in presence of UDP-Gal; how it was run: as §1
Neisseria meningitidis [10] = assay: Binding affinity to Neisseria meningitidis alpha-1,4-galactosyltransferase assessed as covalent adduct formation at 100 uM after 20 mins by mass spectrometric analysis; conditions: TDE = time-dependent effect; how it was run: as §3
Neisseria meningitidis [11] = assay: Binding affinity to Neisseria meningitidis alpha-1,4-galactosyltransferase assessed as covalent-enzyme adduct formation at 100 uM after 20 mins by mass spectroscopy; conditions: 50 uM, in the assay text read “at 50 uM” for “at 100 uM”; how it was run: as §3
Neisseria meningitidis [12] = assay: as §2, with “50” for “100”
Neisseria meningitidis [13] = assay: Inhibition of Neisseria meningitidis alpha-1,4-galactosyltransferase assessed as consumption of donor UDP-Gal by measuring turnover rate at 0.1 to 50 uM using lactose as substrate in presence of UDP-Gal measured after 20 min by malachite green dye-based assay relative to total UDP-Gal used
How it was run: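 No pre-incubation: DTT-activated LgtC with MnCl2 5 mM, CIP 10 U/mL, egg-white lysozyme 1 mg/mL, 0.01% Triton, 13 mM HEPES pH 7.0, lactose 2 mM, inhibitor in DMSO (10% final); started with UDP-Gal 28 µM, 20 min at 30 °C, 20-50% donor turnover. Malachite green read at 620 nm against a UDP calibration curve, background without acceptor subtracted, % of assay window; triplicate minimum; IC50 from sigmoidal fit.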

Neisseria meningitidis [14] = assay: Inhibition of Neisseria meningitidis alpha-1,4-galactosyltransferase assessed as rate constant for enzyme activity at 1.5 uM using lactose as substrate preincubated with substrate measured after 20 mins in presence of UDP-Gal; how it was run: as §1
Neisseria meningitidis [15] = assay: as §2, with “assessed as” for “assessed”, “50” for “100”, “20” for “5”
Neisseria meningitidis [16] = assay: Binding affinity to Neisseria meningitidis alpha-1,4-galactosyltransferase assessed as covalent adduct formation at 50 uM by mass spectrometric analysis; conditions: TDE = time-dependent effect; how it was run: as §3
Neisseria meningitidis [17] = assay: Inhibition of Neisseria meningitidis alpha-1,4-galactosyltransferase assessed as rate constant for enzyme activity at 2 uM using lactose as substrate preincubated with substrate measured after 20 mins in presence of UDP-Gal; how it was run: as §1
Neisseria meningitidis [18] = assay: Inhibition of Neisseria meningitidis alpha-1,4-galactosyltransferase assessed as rate constant for enzyme activity at 3 uM using lactose as substrate preincubated with substrate measured after 20 mins in presence of UDP-Gal; how it was run: as §1
Neisseria meningitidis [19] = assay: as §2, with “50” for “100”, “10” for “5”
How it was run: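 Enzyme (DTT-activated) with MnCl2 5 mM, CIP 10 U/mL, lysozyme 1 mg/mL, 0.01% Triton, 13 mM HEPES pH 7.0 and inhibitor in DMSO (10% final) pre-incubated 10 min at 30 °C before UDP-Gal (28 µM) plus lactose (2 mM) added; 20 min at 30 °C; UDP read by malachite green at 620 nm versus UDP standard curve, background-corrected; triplicate.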

Neisseria meningitidis [20] = assay: as §2, with “50” for “100”, “30” for “5”

K (Neisseria meningitidis [1]) [min⁻¹]	inhibition (Neisseria meningitidis [2]) [%]	inhibition (Neisseria meningitidis [3]) [%]	Activity (Neisseria meningitidis [4])	inhibition (Neisseria meningitidis [5]) [%]	K (Neisseria meningitidis [6]) [min⁻¹]	inhibition [7]	inhibition (Neisseria meningitidis [8]) [%]	K (Neisseria meningitidis [9]) [min⁻¹]	Activity (Neisseria meningitidis [10])	Activity (Neisseria meningitidis [11])	inhibition (Neisseria meningitidis [12]) [%]	inhibition (Neisseria meningitidis [13]) [%]	K (Neisseria meningitidis [14]) [min⁻¹]	inhibition (Neisseria meningitidis [15]) [%]	Activity (Neisseria meningitidis [16])	K (Neisseria meningitidis [17]) [min⁻¹]	K (Neisseria meningitidis [18]) [min⁻¹]	inhibition (Neisseria meningitidis [19]) [%]	inhibition (Neisseria meningitidis [20]) [%]	SMILES
0.079	30	19	Active	24	0.021	inactive	29	0.01	Tde											O=C1/C(=C\c2cccc(OCc3ccccc3)c2)C(C(F)(F)F)=NN1c1ccccc1
										Active	32	30	0.017	32	Tde	0.012	0.025	46	32	COc1ccc(/C=C2\C(=O)N(c3ccccc3)N=C2C(F)(F)F)cc1Br
